The subject of this experiment is platelets, SFLLRN actin polymerization, FITC-phalloidin flow. Put plainly: blockers of PAR1 peptide-driven F-actin formation – cell-based, FITC-phalloidin flow cytometry, repeated runs, selectivity assay for platelet granule secretion inhibitor project, late-stage follow-up (AID 2657). The settings on record: at 10 µM; active compounds read high. In short, it runs like this: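 Assay system: Gel-filtered platelets / Times: 20 min compound, 15 min agonist, 37 °C / Measured by: flow cytometry of fixed, permeabilized platelets stained with FITC-phalloidin / Benchmarks: DMSO-only wells at 0.3% as neutral control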
For orientation: A flow cytometer gives signals particle by particle.

As to `C/C(=N/NC(=O)C1CCCC1)c1ccc(NC(=O)C(F)(F)F)cc1`, the inhibition is 73.5%.

In the case of `Cc1ccc(-n2c(N)c(C#N)c(-c3ccccc3)c(C#N)c2=O)cc1`, the inhibition is 99%.

Usually inhibition stands for the relative decrease from the control value, in per cent.

The values above are taken from PubChem BioAssay AID2657 (Broad Institute, 2010).
